Paper PMC4010290 (Journal of Agricultural and Food Chemistry, 2014)

How the values were obtained:
[1] = biological target: T1, Bovine serum albumin (BSA) (Bos taurus, UniProt P02769); assay: BSA fluorescence quenching; format: binding; conditions: for KSV (Stern–Volmer constant, BSA fluorescence quenching): 3 μM BSA, 22 °C
[2] = biological target: Bovine serum albumin (BSA), Trp134 and Trp213 (Bos taurus, UniProt P02769); assay: Time domain fluorescence lifetime of the two Trp residues of BSA; format: binding; conditions: for τ fluorescence lifetime Trp134 / τ fluorescence lifetime Trp213: 25 μM phenolic
Bovine serum albumin (BSA), Trp134 and Trp213, sequence (P02769 25-607): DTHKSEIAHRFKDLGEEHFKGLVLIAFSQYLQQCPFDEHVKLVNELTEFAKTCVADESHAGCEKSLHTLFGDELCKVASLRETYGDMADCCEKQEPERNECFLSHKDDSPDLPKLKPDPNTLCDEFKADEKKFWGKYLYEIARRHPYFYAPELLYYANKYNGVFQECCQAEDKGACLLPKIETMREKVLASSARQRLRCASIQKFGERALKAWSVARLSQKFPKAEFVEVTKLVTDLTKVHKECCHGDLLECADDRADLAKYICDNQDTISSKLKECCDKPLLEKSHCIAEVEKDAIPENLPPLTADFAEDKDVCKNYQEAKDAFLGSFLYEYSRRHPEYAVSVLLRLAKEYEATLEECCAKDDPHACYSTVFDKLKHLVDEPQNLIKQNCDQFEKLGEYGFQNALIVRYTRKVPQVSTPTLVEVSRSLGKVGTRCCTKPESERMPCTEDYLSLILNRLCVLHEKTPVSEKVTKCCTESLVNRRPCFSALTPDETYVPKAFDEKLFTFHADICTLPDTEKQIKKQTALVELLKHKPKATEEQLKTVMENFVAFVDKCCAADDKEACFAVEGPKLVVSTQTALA
Method in brief: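 BSA (3 μM final) mixed with test compound (25 μM) in 0.2 M sodium phosphate with 0.1 M NaCl at pH 3.0, 5.0 or 7.4. Samples vortexed, nitrogen-sparged 20 min, then held 1 h at 22 °C. Time-correlated single-photon counting used 250 nm LED excitation, collecting to 10000 peak counts. Biexponential decay fit gave lifetimes and amplitudes for Trp134 and Trp213.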

[3] = biological target: T1, Bovine serum albumin (BSA); assay: Induced circular dichroism spectra of BSA; format: binding; conditions: 200 μM ligand; 30 μM BSA; pH 7.4
Method in brief: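 BSA at 30 μM in 0.2 M sodium phosphate, pH 7.4, with test compound at 0–200 μM, dissolved from water stocks. CD recorded 355–245 nm in a 1 mm cell under dry nitrogen at 298–301 K. Settings were 12 accumulated scans, 0.5 nm pitch, 1.0 nm bandwidth and 100 nm/min. Buffer spectrum subtracted, and induced CD calculated from sample spectra by the paper's equation.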

[4] = system: BSA Sudlow site I; conditions: cited from earlier work
[5] = biological target: BSA (Bos taurus, UniProt P02769); format: binding, bovine; conditions: pH 7.4; TB up to a 50-fold excess
BSA, sequence (P02769 25-607): as above

[6] = system: BSA Sudlow site II; conditions: cited from earlier work

T1 sequence (P02769 25-607): as above

Structure (SMILES) | KSV (Stern–Volmer constant, BSA fluorescence quenching) ([1]; pH 3.0) | KSV (Stern–Volmer constant, BSA fluorescence quenching) ([1]; pH 5.0) | KSV (Stern–Volmer constant, BSA fluorescence quenching) ([1]; pH 7.4) | τ fluorescence lifetime Trp134 ([2]; pH 3.0) | τ fluorescence lifetime Trp213 ([2]; pH 3.0) | τ fluorescence lifetime Trp134 ([2]; pH 5.0) | τ fluorescence lifetime Trp213 ([2]; pH 5.0) | τ fluorescence lifetime Trp134 ([2]; pH 7.4) | τ fluorescence lifetime Trp213 ([2]; pH 7.4) | Reduction of fluorescence lifetime of Trp213 ([2]; pH 7.4 only, 25 μM) | Fluctuation of the amplitudes of the induced CD spectra [3] | Association constant, Sudlow site I [4] | Inhibition of EGCg binding to BSA [5] | Association constant, Sudlow site II [6] | Apparent affinity for BSA [1] | Change of lifetime of either Trp ([2]; any pH, 25 μM)
COC(=O)c1cc(O)c(O)c(O)c1 [MG, methyl gallate] | 0.85 × 10^4 M^–1 | 0.81 × 10^4 M^–1 | 5.4 × 10^4 M^–1 | 5.38 ns | 2.11 ns | 6.49 ns | 2.85 ns | 6.29 ns | 2.06 ns | 30% | ~0.2 mdeg |  |  |  |  | 
CCCCC1C(=O)N(c2ccccc2)N(c2ccccc2)C1=O [PB, phenylbutazone] |  |  |  |  |  |  |  |  |  |  |  | 6.2 × 10^5 M^–1 |  |  |  | 
CCCCNC(=O)NS(=O)(=O)c1ccc(C)cc1 [TB, tolbutamide] |  |  |  |  |  |  |  |  |  |  |  | 8.7 × 10^4 M^–1 | did not inhibit | 0.81 × 10^4 M^–1 |  | 
Oc1cc(O)c2c(c1)O[C@H](c1cc(O)c(O)c(O)c1)[C@H](O)C2 [EGC, (−)-Epigallocatechin] | 0.30 × 10^4 M^–1 | 0.23 × 10^4 M^–1 | 0.64 × 10^4 M^–1 | 5.41 ns | 2.15 ns | 6.58 ns | 3.04 ns | 6.54 ns | 2.93 ns |  | ~0.2 mdeg |  |  |  | about 10^3 M^–1 | did not change the lifetime
